Results as given in ChEMBL document CHEMBL1123468, “Synthesis and antiviral activity of (E)-5-(2-bromovinyl)uracil and (E)-5-(2-bromovinyl)uridine” (1986).
Values after ≈ are worked out from the molar mass of the structure shown.

Columns and labels:
E6SM [1] = assay: The compound was tested for its antiviral activity against HSV-2 (196) virus in E6SM cell culture; assay type: functional; settings: Homo sapiens
Procedure, shortened: (§1)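 Virus-induced cytopathogenicity in cell culture, scored microscopically. The value is the minimum concentration that cuts viral cytopathogenicity by 50%. Normal cell morphology was also checked microscopically at up to 400 μg/mL.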

M21 = assay: The compound was tested for its antiviral activity against HSV-1 (KOS) virus in M-21 (GM137) cell line,; assay type: functional; settings: Homo sapiens; procedure, shortened: as §1
E6SM [2] = assay: The concentration required to reduce the cytopathogenicity of HSV-1 (KOS) in E6SM cell culture by 50% in presence of 50 ug/mL concentrations of benzylacyclouridine; assay type: functional; settings: Homo sapiens
Procedure, shortened: (§2)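 E6SM cultures were infected with HSV-1 strain KOS. 6-Aminothymine or benzylacyclouridine was present in the medium together with the test compound. The value is the minimum concentration giving 50% reduction of viral cytopathogenicity, scored by the earlier-described cytopathogenicity inhibition procedure.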

E6SM [3] = assay: The concentration required to reduce the cytopathogenicity of HSV-1 (KOS) in E6SM cell culture by 50% in presence of 300 ug/mL dThd; assay type: functional; settings: Homo sapiens
Procedure, shortened: (§3)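 Thymidine (dThd) was added to the E6SM culture medium alongside the test compound, and cells were infected with HSV-1 strain KOS. The endpoint is the minimum inhibitory concentration that reduces viral cytopathogenicity by 50%. The cytopathogenicity inhibition procedure follows the earlier-described method.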

T-21 (LR) = assay: The compound was tested for its antiviral activity against HSV-1 (KOS) virus in T-21 (LR) cell line; assay type: functional; settings: Homo sapiens; procedure, shortened: as §1
E6SM [4] = assay: The compound was tested for its antiviral activity against HSV-2 (Lyons) virus in E6SM cell culture; assay type: functional; settings: Homo sapiens; procedure, shortened: as §1
E6SM [5] = assay: The concentration required to reduce the cytopathogenicity of HSV-1 (KOS) in E6SM cell culture by 50% in absence of dThd; assay type: functional; settings: Homo sapiens
Procedure, shortened: (§4)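 E6SM cells infected with HSV-1 (KOS), with dThd added to the culture medium at the stated concentration. The value is the minimum concentration that reduces viral cytopathogenicity by 50%.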

BALB/3T3 = assay: The compound was tested for its antiviral activity against HSV-1 (KOS) virus in BALB/3T3 cell line; settings: Mus musculus
E6SM [6] = assay: The concentration required to reduce the cytopathogenicity of HSV-1 (KOS) in E6SM cell culture by 50% in presence of 100 ug/mL dThd; assay type: functional; settings: Homo sapiens; procedure, shortened: as §4
HeLa [7] = assay: The compound was tested for its antiviral activity against HSV-1 (KOS) virus in HeLa cell line; assay type: functional; settings: Homo sapiens; procedure, shortened: as §1
HEp-2 = assay: The compound was tested for its antiviral activity against HSV-1 (KOS) virus in HEp-2M cell line; assay type: functional; settings: Homo sapiens; procedure, shortened: as §1
E6SM [8] = assay: The concentration required to reduce the cytopathogenicity of HSV-1 (KOS) in E6SM cell culture by 50% in presence of absence of concentrations of 6-aminothymine; assay type: functional; settings: Homo sapiens
E1 SM = assay: The compound was tested for its antiviral activity against HSV-1 (KOS) virus in E1SM cell line; assay type: functional, Homo sapiens; procedure, shortened: as §1
[9] = The concentration required to reduce the cytopathogenicity of HSV-1 (KOS) in PRK cell culture by 50% in presence of 100 ug/mL concentrations of 6-aminothymine; assay type: functional; settings: Oryctolagus cuniculus
Procedure, shortened: (§5)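 The cells were primary rabbit kidney (PRK) cultures infected with HSV-1 strain KOS, with 6-aminothymine co-present in the medium. The value is the minimum inhibitory concentration that reduces viral cytopathogenicity by 50%, using the previously described cytopathogenicity inhibition method.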

HeLa [10] = assay: The concentration required to reduce the cytopathogenicity of HSV-1 (KOS) in HeLa cell culture by 50% in presence of 4 ug/m concentrations of 6-aminothymine; assay type: functional; settings: Homo sapiens
E6SM [11] = assay: The compound was tested for its antiviral activity against HSV-1 (McIntyre) virus in E6SM cell culture; assay type: functional; settings: Homo sapiens; procedure, shortened: as §1
E6SM [12] = assay: The compound was tested for its antiviral activity against HSV-1 (F) virus in E6SM cell culture; assay type: functional; settings: Homo sapiens; procedure, shortened: as §1
PRK = assay: The compound was tested for its antiviral activity against HSV-1 (KOS) virus in PRK cell line; assay type: functional; settings: Oryctolagus cuniculus
Procedure, shortened: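 Primary rabbit kidney cells infected with HSV-1 (KOS). The value is the minimum concentration that cuts viral cytopathogenicity by 50%. Cytotoxicity was judged as microscopically detectable alteration of cell morphology at up to 400 μg/mL.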

E6SM [13] = assay: The concentration required to reduce the cytopathogenicity of HSV-1 (KOS) in E6SM cell culture by 50% in presence of 1 ug/mL dThd; assay type: functional; settings: Homo sapiens; procedure, shortened: as §4
E6SM [14] = assay: The concentration required to reduce the cytopathogenicity of HSV-1 (KOS) in E6SM cell culture by 50% in presence of 100 ug/mL concentrations of 6-aminothymine; assay type: functional; settings: Homo sapiens
Procedure, shortened: (§6)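 E6SM cells infected with HSV-1 (KOS), with 6-aminothymine or benzylacyclouridine added to the medium at the stated concentration. The value is the minimum concentration that reduces viral cytopathogenicity by 50%.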

BSC-1 = assay: The compound was tested for its antiviral activity against HSV-1 (KOS) virus in BS-C-1A cell line; assay type: functional, Cercopithecidae; settings: Chlorocebus aethiops; procedure, shortened: as §1
HeLa [15] = assay: The concentration required to reduce the cytopathogenicity of HSV-1 (KOS) in HeLa cell culture by 50% in presence of 100 ug/m concentrations of 6-aminothymine; assay type: functional; settings: Homo sapiens
HSF (VGS) = assay: The compound was tested for its antiviral activity against HSV-1 (KOS) virus in HSF (VGS) cell line; assay type: functional; settings: Homo sapiens; procedure, shortened: as §1
E6SM [16] = assay: The compound was tested for its antiviral activity against vaccinia virus in E6SM cell culture; assay type: functional; settings: Homo sapiens; procedure, shortened: as §1
[17] = The concentration required to reduce the cytopathogenicity of HSV-1 (KOS) in PRK cell culture by 50% in presence of 40 ug/mL concentrations of 6-aminothymine; assay type: functional; settings: Oryctolagus cuniculus; procedure, shortened: as §5
E6SM [18] = assay: The concentration required to reduce the cytopathogenicity of HSV-1 (KOS) in E6SM cell culture by 50% in presence of 30 ug/mL dThd; assay type: functional; settings: Homo sapiens; procedure, shortened: as §3
E6SM [19] = assay: The compound was tested for its antiviral activity against TK-HSV-1 (B2006) virus in E6SM cell culture; assay type: functional; settings: Homo sapiens; procedure, shortened: as §1
E6SM [20] = assay: The compound was tested for its antiviral activity against HSV-1 (KOS) virus in E6SM cell culture; assay type: functional; settings: Homo sapiens; procedure, shortened: as §1
E6SM [21] = assay: The concentration required to reduce the cytopathogenicity of HSV-1 (KOS) in E6SM cell culture by 50% in presence of 3 ug/mL dThd; assay type: functional; settings: Homo sapiens; procedure, shortened: as §4
E6SM [22] = assay: The compound was tested for its antiviral activity against vesicular stomatitis virus in E6SM cell culture; assay type: functional; settings: Homo sapiens; procedure, shortened: as §1
E6SM [23] = assay: The concentration required to reduce the cytopathogenicity of HSV-1 (KOS) in E6SM cell culture by 50% in presence of 10 ug/mL concentrations of benzylacyclouridine; assay type: functional; settings: Homo sapiens; procedure, shortened: as §6
E6SM [24] = assay: The concentration required to reduce the cytopathogenicity of HSV-1 (KOS) in E6SM cell culture by 50% in presence of 20 ug/m concentrations of 6-aminothymine; assay type: functional; settings: Homo sapiens; procedure, shortened: as §6
HeLa [25] = assay: The concentration required to reduce the cytopathogenicity of HSV-1 (KOS) in HeLa cell culture by 50% in presence of absence concentrations of 6-aminothymine; assay type: functional; settings: Homo sapiens
HeLa [26] = assay: The concentration required to reduce the cytopathogenicity of HSV-1 (KOS) in HeLa cell culture by 50% in presence of 20 ug/m concentrations of 6-aminothymine; assay type: functional; settings: Homo sapiens
E6SM [27] = assay: The compound was tested for its antiviral activity against HSV-2 (G) virus in E6SM cell culture; assay type: functional; settings: Homo sapiens; procedure, shortened: as §1
E6SM [28] = assay: The concentration required to reduce the cytopathogenicity of HSV-1 (KOS) in E6SM cell culture by 50% in presence of absence of concentrations of benzylacyclouridine; assay type: functional; settings: Homo sapiens
E6SM [29] = assay: The concentration required to reduce the cytopathogenicity of HSV-1 (KOS) in E6SM cell culture by 50% in presence of 4 ug/m concentrations of 6-aminothymine; assay type: functional; settings: Homo sapiens; procedure, shortened: as §2
Vero = assay: The compound was tested for its antiviral activity against HSV-1 (KOS) virus in vero cell line; assay type: functional; settings: Chlorocebus sabaeus; procedure, shortened: as §1
[30] = The concentration required to reduce the cytopathogenicity of HSV-1 (KOS) in PRK cell culture by 50% in presence of 20 ug/mL concentrations of 6-aminothymine; assay type: functional; settings: Oryctolagus cuniculus; procedure, shortened: as §5
E6SM [31] = assay: The concentration required to reduce the cytopathogenicity of HSV-1 (KOS) in E6SM cell culture by 50% in presence of 10 ug/mL dThd; assay type: functional; settings: Homo sapiens; procedure, shortened: as §4
E6SM [32] = assay: The compound was tested for its antiviral activity against HSV-1 (KOS) virus in E6SM cell line; assay type: functional; settings: Homo sapiens; procedure, shortened: as §1
[33] = The concentration required to reduce the cytopathogenicity of HSV-1 (KOS) in PRK cell culture absence concentrations of 6-aminothymine; assay type: functional; settings: Oryctolagus cuniculus
Mo = assay: The compound was tested for its antiviral activity against HSV-1 (KOS) virus in MO cell line; assay type: functional; settings: Homo sapiens; procedure, shortened: as §1

What does the source list for `O=c1[nH]c(=O)n([C@@H]2O[C@H](CO)[C@@H](O)[C@H]2O)cc1/C=C/Br`?
MIC50 (E6SM [1]): > 400 µg/mL; MIC50 (M21): 4 µg/mL (≈ 11.5 µM); MIC50 (E6SM [2]): 10 µg/mL; MIC50 (E6SM [3]): > 400 µg/mL; MIC50 (T-21 (LR)): 10 µg/mL (≈ 28.6 µM); MIC50 (E6SM [4]): > 400 µg/mL; MIC50 (E6SM [5]): 7 µg/mL (≈ 20 µM); MIC50 (BALB/3T3): > 400 µg/mL; MIC50 (E6SM [6]): > 400 µg/mL; MIC50 (HeLa [7]): 0.4 µg/mL (≈ 1.15 µM); MIC50 (HEp-2): 150 µg/mL (≈ 430 µM); MIC50 (E6SM [8]): 4 µg/mL; MIC50 (E1 SM): 1 µg/mL (≈ 2.86 µM); MIC50 [9]: 10 µg/mL; MIC50 (HeLa [10]): 0.4 µg/mL; MIC50 (E6SM [11]): 2 µg/mL (≈ 5.73 µM); MIC50 (E6SM [12]): 7 µg/mL (≈ 20 µM); MIC50 (PRK): 7 µg/mL (≈ 20 µM); MIC50 (E6SM [13]): 7 µg/mL; MIC50 (E6SM [14]): 4 µg/mL; MIC50 (BSC-1): > 400 µg/mL; MIC50 (HeLa [15]): 1 µg/mL; MIC50 (HSF (VGS)): 1 µg/mL (≈ 2.86 µM); MIC50 (E6SM [16]): > 400 µg/mL; MIC50 [17]: 10 µg/mL; MIC50 (E6SM [18]): > 400 µg/mL; MIC50 (E6SM [19]): > 200 µg/mL; MIC50 (E6SM [20]): 4 µg/mL (≈ 11.5 µM); MIC50 (E6SM [21]): 4 µg/mL; MIC50 (E6SM [22]): > 400 µg/mL; MIC50 (E6SM [23]): 4 µg/mL; MIC50 (E6SM [24]): 3 µg/mL; MIC50 (HeLa [25]): 0.2 µg/mL; MIC50 (HeLa [26]): 0.4 µg/mL; MIC50 (E6SM [27]): > 400 µg/mL; MIC50 (E6SM [28]): 4 µg/mL; MIC50 (E6SM [29]): 3 µg/mL; MIC50 (Vero): > 400 µg/mL; MIC50 [30]: 10 µg/mL; MIC50 (E6SM [31]): 70 µg/mL; MIC50 (E6SM [32]): 4 µg/mL (≈ 11.5 µM); MIC50 [33]: 10 µg/mL (≈ 28.6 µM); MIC50 (Mo): > 400 µg/mL
